In ChEMBL document CHEMBL4251573, “Synthesis and biological evaluation of N-substituted 3-oxo-1,2,3,4-tetrahydro-quinoxaline-6-carboxylic acid derivatives as tubulin polymerization inhibitors” (Eur J Med Chem, 2018):
Calls of active or inactive are those of the source. The calls are words filed in the database; no cut-off is given here.

What was measured:
HeLa [1] = assay: Antiproliferative activity against human HeLa cells after 72 hrs by MTT assay; assay type: functional, cell-based
Method in brief: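 HeLa and SMMC-7721 cells in log phase were seeded at 4000-6000 cells/well. After 24 h, quadruplicate wells were treated with a series of concentrations for 72 h. DMSO stocks were 5 mmol/L, with final DMSO below 0.1%. MTT (10 mg/mL in PBS) was added for 4 h, medium replaced with DMSO, and OD read at 490 nm. IC50 came from at least five concentrations; mean and SD of at least three independent experiments.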

K562 = assay: Antiproliferative activity against human K562 cells after 72 hrs by MTT assay; assay type: functional, cell-based; details: K562, 72 h
Method in brief: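 K562 cells were grown in RPMI 1640 with 10% FBS at 37 °C in 5% CO2, then seeded at 4000-6000 cells/well. Quadruplicate wells were exposed to drug for 72 h, with final DMSO below 0.1%. After 4 h with MTT, solubilizer (10% SDS, 5% isobutyl alcohol, 0.01 M HCl) was added for 12 h, then OD read at 490 nm. IC50 came from at least five concentrations; mean and SD of at least three experiments.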

HeLa [2] = assay: Cell cycle arrest in human HeLa cells assessed as accumulation at G0/G1 phase at 0.10 uM after 24 hrs by propidium iodide staining-based flow cytometric method (reference value: 62.2%); assay type: functional
HeLa [3] = assay: Cell cycle arrest in human HeLa cells assessed as accumulation at S phase at 0.10 uM after 24 hrs by propidium iodide staining-based flow cytometric method (reference value: 10.3%); assay type: functional
HeLa [4] = assay: Cell cycle arrest in human HeLa cells assessed as accumulation at sub G1 phase at 0.15 uM after 24 hrs by propidium iodide staining-based flow cytometric method (reference value: 7.6%); assay type: functional
HeLa [5] = assay: Cell cycle arrest in human HeLa cells assessed as accumulation at G0/G1 phase at 0.15 uM after 24 hrs by propidium iodide staining-based flow cytometric method (reference value: 62.2%); assay type: functional
HeLa [6] = assay: Cell cycle arrest in human HeLa cells assessed as accumulation at S phase at 0.15 uM after 24 hrs by propidium iodide staining-based flow cytometric method (reference value: 10.3%); assay type: functional
HeLa [7] = assay: Cell cycle arrest in human HeLa cells assessed as accumulation at G0/G1 phase at 0.20 uM after 24 hrs by propidium iodide staining-based flow cytometric method (reference value: 62.2%); assay type: functional
HeLa [8] = assay: Cell cycle arrest in human HeLa cells assessed as accumulation at S phase at 0.20 uM after 24 hrs by propidium iodide staining-based flow cytometric method (reference value: 10.3%); assay type: functional
HeLa [9] = assay: Cell cycle arrest in human HeLa cells assessed as accumulation at G2/M phase at 0.20 uM after 24 hrs by propidium iodide staining-based flow cytometric method (reference value: 19.9%); assay type: functional
HeLa [10] = assay: Cell cycle arrest in human HeLa cells assessed as accumulation at sub G1 phase at 0.25 uM after 24 hrs by propidium iodide staining-based flow cytometric method (reference value: 7.6%); assay type: functional
HeLa [11] = assay: Cell cycle arrest in human HeLa cells assessed as accumulation at S phase at 0.25 uM after 24 hrs by propidium iodide staining-based flow cytometric method (reference value: 10.3%); assay type: functional
HeLa [12] = assay: Cell cycle arrest in human HeLa cells assessed as accumulation at G2/M phase at 0.25 uM after 24 hrs by propidium iodide staining-based flow cytometric method (reference value: 19.9%); assay type: functional
HeLa [13] = assay: Cell cycle arrest in human HeLa cells assessed as accumulation at G2/M phase after 24 hrs by propidium iodide staining-based flow cytometric method; assay type: functional
HeLa [14] = assay: Induction of apoptosis in human HeLa cells assessed as early apoptotic cells at 0.10 uM after 24 hrs by annexin V-FITC/propidium iodide staining-based flow cytometric method (reference value: 2.31%); assay type: functional
HeLa [15] = assay: Induction of apoptosis in human HeLa cells assessed as late apoptotic cells at 0.10 uM after 24 hrs by annexin V-FITC/propidium iodide staining-based flow cytometric method (reference value: 0.15%); assay type: functional
HeLa [16] = assay: Induction of apoptosis in human HeLa cells assessed as necrotic cells at 0.10 uM after 24 hrs by annexin V-FITC/propidium iodide staining-based flow cytometric method (reference value: 0.15%); assay type: functional
HeLa [17] = assay: Induction of apoptosis in human HeLa cells assessed as viable cells at 0.10 uM after 24 hrs by annexin V-FITC/propidium iodide staining-based flow cytometric method (reference value: 97.39%); assay type: functional; details: read-out: Activity
HeLa [18] = assay: Induction of apoptosis in human HeLa cells assessed as early apoptotic cells at 0.15 uM after 24 hrs by annexin V-FITC/propidium iodide staining-based flow cytometric method (reference value: 2.31%); assay type: functional
HeLa [19] = assay: Induction of apoptosis in human HeLa cells assessed as late apoptotic cells at 0.15 uM after 24 hrs by annexin V-FITC/propidium iodide staining-based flow cytometric method (reference value: 0.15%); assay type: functional
HeLa [20] = assay: Induction of apoptosis in human HeLa cells assessed as viable cells at 0.15 uM after 24 hrs by annexin V-FITC/propidium iodide staining-based flow cytometric method (reference value: 97.39%); assay type: functional; details: read-out: Activity
HeLa [21] = assay: Induction of apoptosis in human HeLa cells assessed as late apoptotic cells at 0.20 uM after 24 hrs by annexin V-FITC/propidium iodide staining-based flow cytometric method (reference value: 0.15%); assay type: functional
HeLa [22] = assay: Induction of apoptosis in human HeLa cells assessed as viable cells at 0.20 uM after 24 hrs by annexin V-FITC/propidium iodide staining-based flow cytometric method (reference value: 97.39%); assay type: functional; details: read-out: Activity
Sus scrofa = species: Sus scrofa; assay: Competitive binding affinity to porcine brain tubulin preincubated for 1 hr followed by colchicine addition measured after 1 hr by fluorescence assay
Method in brief: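 Tubulin (4 μM) in 80 mM PIPES pH 6.9, 2 mM MgCl2 and 0.5 mM EGTA was preincubated 1 h at 37 °C with 0.1, 1, 5 or 10 μM test agent, with DMSO as control. Colchicine (10 μM) was then added for another 1 h at 37 °C. Tubulin-colchicine fluorescence was read at ex 340/em 435 nm and normalized to DMSO; at least three replicates, mean ± SD.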

HeLa [23] = assay: Induction of apoptosis in human HeLa cells assessed as cell shrinkage at 0.10 to 0.20 uM by microscopic method; assay type: functional, cell-based
Method in brief: (§1)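 Morphology of HeLa cells was examined by light microscopy after 24 h exposure to 0.10, 0.15 or 0.20 μM, or 0.1% DMSO, alongside the annexin V/PI experiment.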

HeLa [24] = assay: Induction of apoptosis in human HeLa cells assessed as membrane blebbing at 0.10 to 0.20 uM by microscopic method; assay type: functional, cell-based; method in brief: as §1
HeLa [25] = assay: Induction of apoptosis in human HeLa cells assessed as plasmatorrhexis at 0.10 to 0.20 uM by microscopic method; assay type: functional, cell-based; method in brief: as §1

For COC(=O)c1ccc2c(c1)NC(=O)CN2C(=O)c1cc(OC)c(OC)c(OC)c1, the IC50 (HeLa [1]) was 0.126 µM, the IC50 (K562) was 0.164 µM and the Activity (HeLa [2]) was 55.2%. For the same molecule, the Activity (HeLa [3]) was 9.9%, the Activity (HeLa [4]) was 31.6% and the Activity (HeLa [5]) was 30.6%. It also gave an Activity (HeLa [6]) of 8.3%, an Activity (HeLa [7]) of 18.4% and an Activity (HeLa [8]) of 8%. It also gave an Activity (HeLa [9]) of 40.4%, an Activity (HeLa [10]) of 33.1% and an Activity (HeLa [11]) of 8.3%. The Activity (HeLa [12]) was 44.6%, the Activity (HeLa [13]) was “Dose-dependent effect” and the Activity (HeLa [14]) was 12.1%. For the same molecule, the Activity (HeLa [15]) was 7.87%, the Activity (HeLa [16]) was 3.9% and the viability at 0.1 µM (HeLa [17]) was 76.1%. It also gave an Activity (HeLa [18]) of 16.5%, an Activity (HeLa [19]) of 9.95% and a viability at 0.15 µM (HeLa [20]) of 69.7%. For the same molecule, the Activity (HeLa [21]) was 14.4%, the viability at 0.2 µM (HeLa [22]) was 62.2% and the Activity (Sus scrofa) was “Dose-dependent effect”. For the same molecule, the Activity (HeLa [23]) was “Active”, the Activity (HeLa [24]) was “Active” and the Activity (HeLa [25]) was “Active”.
